Test results: PubChem BioAssay AID504383 (The Scripps Research Institute Molecular Screening Center, 2011)
In all, about 2,500 compounds went through this assay and about 1,200 (48%) were called active.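 The calls were made as follows: active = mean activation above the low control average plus 3 SD, as set in the primary screen (cut at about 12% in these data); inactive = the rest.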 The set was probably picked from earlier hits. The list shows a part of the results.

Each molecule was assayed against Troponin I, cardiac muscle (Homo sapiens) + Troponin T, cardiac muscle (Homo sapiens) + Troponin C, slow skeletal and cardiac muscles (Homo sapiens) (UniProt P19429+P45379+P63316) (assay: cardiac RTF calcium sensitivity activators, confirmation, biochemical, IANBD-TnC fluorescence, triplicate (AID 504383;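 also: 0% = DMSO at 0.472 mM calcium and 100% = DMSO at 2.9 mM calcium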)). Settings: IANBD-labeled cardiac RTF, Ca2+ sensitivity fluorescence, at 7.2 µM, active compounds read high, tested at EC20 calcium, 0.472 mM.
Method in brief: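 System: Labelled thin filament complex | Technique: Filament fluorescence intensity | Benchmarks: Low control EC20 calcium, high control EC100 calcium | Timing: 15 min at 25 °C | Compound dosing: One dose, 7.2 µM nominal | Probe or stimulus: Ca2+ 0.472 mM, EC20 level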

Q: With `COC(=O)C1=C(c2cccc(OC)c2OC)C[C@@H]2CC[C@H]1N2C(=O)NCc1ccco1` as the molecule, how does the activation read?
A: 13.3% (active)

Q: With `O=c1[nH]c(=S)n(-c2ccccc2Cl)c(O)c1C=NCCN1CCNCC1` as the molecule, how does the activation read?
A: 1670% (active)

Q: For `CCN(CC)CCCOC(=O)C(OC(C)C)(c1ccccc1)c1ccccc1`, which activation is on record?
A: 57.9% (active)

Q: For `N#CC(C#N)=Cc1ccc(C=C(C#N)C#N)cc1`, which activation is on record?
A: 1.09% (inactive)

Q: With `Nc1ccc2ccc3cccc[n+]3c2c1` as the molecule, how does the activation read?
A: 11.7% (active)

Q: For `CN1C(=O)/C(=C\c2ccc(N3CCCCC3)o2)C(=O)NC1=S`, which activation is on record?
A: 8.33% (inactive)

Q: How did the activation turn out when `Cc1cccc(N2C(=O)/C(=C/c3ccc(N4CCN(C)CC4)o3)C(=O)NC2=S)c1C` was run?
A: 16.4% (active)

Q: With `O=C1NC(=O)C(=Cc2ccc(N3CCOCC3)o2)C(=O)N1` as the molecule, how does the activation read?
A: 2.33% (inactive)

Q: With `CCCc1cc(=O)oc2cc(OCC(=O)N3CCC(C(=O)O)(c4ccccc4)CC3)ccc12` as the molecule, how does the activation read?
A: 10.7% (inactive)

Q: How did the activation turn out when `FC(F)(F)c1ccc2c(c1)nnn2C1CCN(Cc2nnnn2Cc2ccccc2)CC1` was run?
A: 4.26% (inactive)

Q: How did the activation turn out when `COc1ccc(OC)c(-n2c(O)c(C=NCCN3CCNCC3)c(=O)[nH]c2=S)c1` was run?
A: 27.9% (active)

Q: How did the activation turn out when `CN1C(=O)/C(=C/c2ccc(N3CCCCCC3)o2)C(=O)NC1=S` was run?
A: 39% (active)

Q: Which activation does the source give for `CCOCCCNC(=O)C1c2cc(OC)c(OC)cc2C(=O)N2CCCCC12` (stereo not drawn) here?
A: 2.74% (inactive)

Q: How did the activation turn out when `CC1=NCCc2c1[nH]c1cc(O)ccc21` was run?
A: 5.4% (inactive)

Q: How did the activation turn out when `Cc1ccc(N2C(=O)NC(=O)/C(=C\c3ccoc3)C2=O)cc1` was run?
A: 4.43% (inactive)

Q: How did the activation turn out when `Cc1cc(Cl)ccc1C(=O)C1CCCN(C2CCSCC2)C1` (stereo not drawn) was run?
A: 2.78% (inactive)

Q: Which activation does the source give for `COc1ccc(N2C(=O)NC(=O)/C(=C\c3cn(C)c4ccccc34)C2=O)cc1` here?
A: 3.56% (inactive)

Q: Which activation does the source give for `COc1ccccc1N1C(=O)NC(=O)/C(=C/c2ccc3c4c(cccc24)CC3)C1=O` here?
A: 2.54% (inactive)

Q: Which activation does the source give for `Cn1cc(C=C(C#N)C#N)c2ccccc21` here?
A: 69.5% (active)

Q: Which activation does the source give for `CCN(CC)c1ccc(/C=C/[N+](=O)[O-])cc1` here?
A: 19.8% (active)

Q: `C=CCN1C(=O)/C(=C\c2ccc(N3CCOCC3)o2)C(=O)NC1=S` was tested. Which activation did it give?
A: 4% (inactive)

Q: For `Cc1cc(N(CCCl)CCCl)ccc1C=Cc1ccncn1`, which activation is on record?
A: 17.4% (active)

Q: How did the activation turn out when `Cc1ccccc1N1C(=O)NC(=O)/C(=C/c2ccc(N3CCOCC3)o2)C1=O` was run?
A: 42.7% (active)

Q: `Cc1cc(C=C(C#N)C#N)ccc1N1CCCC1` was tested. Which activation did it give?
A: 13% (active)

Q: `CCN(CC)c1ccc(/C=C2\C(=O)NC(=S)N(c3ccc(OC)cc3OC)C2=O)o1` was tested. Which activation did it give?
A: 8.36% (inactive)

Q: Which activation does the source give for `CCc1ccccc1N1C(=O)/C(=C/c2ccc(N3CCN(C)CC3)o2)C(=O)NC1=S` here?
A: 1030% (active)

Q: With `CN1CCN(c2ccc(/C=C3\C(=O)NC(=S)N(c4cccc(Br)c4)C3=O)o2)CC1` as the molecule, how does the activation read?
A: 4.38% (inactive)

Q: For `Cc1ccccc1N1C(=O)NC(=O)/C(=C\c2cc(Br)c(N3CCOCC3)o2)C1=O`, which activation is on record?
A: 11% (inactive)

Q: With `O=C1NC(=O)C(=Cc2cn(CCOc3ccc4c(c3)OCO4)c3ccccc23)C(=O)N1` as the molecule, how does the activation read?
A: 12.6% (active)

Q: How did the activation turn out when `COc1ccc2c3c([nH]c2c1)C(C)=NCC3` was run?
A: 9.9% (inactive)

Q: How did the activation turn out when `CN1CCc2cc3c(c4c2C1Cc1ccccc1-4)OCO3` (stereo not drawn) was run?
A: 13.5% (active)

Q: `CCN(CC)c1ccc(/C=C2\C(=O)NC(=S)N(C)C2=O)o1` was tested. Which activation did it give?
A: 25.4% (active)

Q: Which activation does the source give for `O=C1NC(=O)N(c2ccc3c(c2)OCO3)C(=O)/C1=C/c1ccc(N2CCCC2)o1` here?
A: 3.64% (inactive)

Q: How did the activation turn out when `COc1ccc(CC(=O)N2CCN(C)CC2)cc1OC` was run?
A: 13.3% (active)

Q: Which activation does the source give for `COC(=O)C1=C(c2ccc(F)cc2OCc2ccccc2)C[C@@H]2CC[C@H]1N2C(=O)NCc1ccc(OC)c(OC)c1` here?
A: 154% (active)

Q: How did the activation turn out when `Cc1cccc(N2C(=O)NC(=O)/C(=C\c3ccc4c(c3)CCCN4Cc3ccccc3)C2=O)c1` was run?
A: 4.9% (inactive)

Q: For `CCN(CC)c1ccc(C=C2C(=O)N(C)C(=S)N(C)C2=O)o1`, which activation is on record?
A: 8.61% (inactive)

Q: `CN1C(=O)C(=Cc2ccc(N3CCCCCC3)o2)C(=O)N(C)C1=S` was tested. Which activation did it give?
A: 94.7% (active)

Q: For `COc1cc(/C=C2/C(=O)NC(=O)N(c3ccc(C)cc3)C2=O)cc(OC)c1OC`, which activation is on record?
A: 6.29% (inactive)

Q: For `CCCCn1c(O)c(C(=O)/C=C/c2c[nH]c3ccccc23)c(=O)[nH]c1=O`, which activation is on record?
A: 14.8% (active)

Q: Which activation does the source give for `O=C1NC(=O)N(c2ccc3c(c2)OCO3)C(=O)/C1=C\c1ccc(N2CCCCC2)o1` here?
A: -1.01% (inactive)

Q: `CN1Cc2c(c(C#N)c(N)n(C)c2=S)CC1(C)C` was tested. Which activation did it give?
A: 4.38% (inactive)

Q: Which activation does the source give for `CN1C(=O)C(=Cc2sc(=O)n(-c3ccccc3)c2N2CCCCC2)C(=O)N(C)C1=O` here?
A: 3.11% (inactive)

Q: With `C=CCN1C(=O)/C(=C/c2ccc(N3CCOCC3)o2)C(=O)NC1=S` as the molecule, how does the activation read?
A: 29.1% (active)

Q: Which activation does the source give for `CN1C(=O)C(=Cc2ccc(N3CCOCC3)o2)C(=O)N(C)C1=O` here?
A: 50.2% (active)

Q: `Cc1cc(N2CCCC2)ccc1C=C(C#N)C#N` was tested. Which activation did it give?
A: 95.7% (active)

Q: With `CCCCn1c(O)c(/C=C/C=Nc2ccccc2)c(=O)[nH]c1=O` as the molecule, how does the activation read?
A: 10% (inactive)

Q: Which activation does the source give for `COc1cccc2c1C(=O)c1c(O)c3c(c(O)c1C2=O)CC(O)(C(C)=NO)CC3OC1CC(N)C(O)C(C)O1` (stereo not drawn) here?
A: 4.26% (inactive)

Q: For `Cc1ccc(-n2c(O)c(C=NCC3CCCO3)c(=O)[nH]c2=O)c(C)c1` (stereo not drawn), which activation is on record?
A: 7.57% (inactive)

Q: For `COc1ccc(N2C(=O)/C(=C/c3ccc(N(C)C)o3)C(=O)NC2=S)cc1`, which activation is on record?
A: 338% (active)

Q: Which activation does the source give for `C/C(=N\N1CCCCC1c1cccnc1)c1c(O)n(C2CCCCC2)c(=S)[nH]c1=O` (stereo not drawn) here?
A: 68.2% (active)

Q: Which activation does the source give for `CCN1C(=O)C(=Cc2ccc(N3CCOCC3)o2)C(=O)N(CC)C1=S` here?
A: 7.34% (inactive)

Q: `COC(=O)C1=C(c2cccc(OC)c2OC)C[C@@H]2CC[C@H]1N2C(=O)NCCCOC(C)C` was tested. Which activation did it give?
A: 5.72% (inactive)

Q: How did the activation turn out when `CN1C(=O)C(=Cc2ccc(N3CCOCC3)o2)C(=O)N(C)C1=S` was run?
A: 10.3% (inactive)

Q: Which activation does the source give for `O=Cc1c(C(=O)O)n(Cc2ccc(Cl)cc2)c2ccccc12` here?
A: 7.27% (inactive)

Q: How did the activation turn out when `CCCc1cc(=O)oc2cc(OCC(=O)N3C[C@H]4C[C@@H](C3)c3cccc(=O)n3C4)ccc12` was run?
A: 113% (active)

Q: Which activation does the source give for `Cc1ccc(/C=C2/Sc3ccc(C(=O)N4CCC5(CC4)OCCO5)cc3NC2=O)cc1` here?
A: 106% (active)

Q: Which activation does the source give for `CCOc1ccc(N2C(=O)NC(=O)/C(=C\c3ccc(N4CCCCC4)o3)C2=O)cc1` here?
A: 154% (active)
